Test results from ChEMBL document CHEMBL2401717, “Synthesis and bioactive evaluation of novel hybrids of metronidazole and berberine as new type of antimicrobial agents and their transportation behavior by human serum albumin” (Bioorg Med Chem, 2013).
Converted amounts (≈) assume the structure as drawn.

Tests used:
[1] = Solubility of the compound in phosphate buffer at pH 7.5 after 20 hrs by UV spectrophotometry; type: physicochemical
Procedure, shortened: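 Phosphate buffer pH 7.5 added to solid; suspension sonicated 10 min, then shaken at room temperature for 20 h and centrifuged. Supernatant concentration read by UV absorbance against a regression calibration curve (278 and 340 nm).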

Proteus vulgaris = experiment: Antibacterial activity against Proteus vulgaris after 24 hrs by twofold broth dilution method; type: functional
Procedure, shortened: (§1)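 MIC by NCCLS-recommended twofold broth microdilution, run in triplicate. Strains: B. subtilis ATCC6633, E. coli DH52, M. luteus ATCC4698, P. vulgaris ATCC6896, S. dysenteriae, S. aureus ATCC25923, MRSA N315, C. albicans ATCC76615, C. mycoderma. References were chloromycin, norfloxacin and berberine for bacteria, and fluconazole for fungi.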

Escherichia coli = experiment: Antibacterial activity against Escherichia coli DH52 after 24 hrs by twofold broth dilution method; type: functional; settings: DH52, 24 h; procedure, shortened: as §1
Shigella dysenteriae = experiment: Antibacterial activity against Shigella dysenteriae after 24 hrs by twofold broth dilution method; type: functional; procedure, shortened: as §1
Bacillus subtilis = experiment: Antibacterial activity against Bacillus subtilis after 24 hrs by twofold broth dilution method; type: functional; procedure, shortened: as §1
[2] = Stability of the compound at pH 6.5 to 8.5 after 30 mins by UV spectrophotometry; type: physicochemical; settings: buffer, pH 6.5, 0.5 h
Procedure, shortened: (§2)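 Stability followed by UV spectrometry across pH 6.5–8.5 and temperatures 30–80 °C.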

Micrococcus luteus = experiment: Antibacterial activity against Micrococcus luteus ATCC 4698 after 24 hrs by twofold broth dilution method; type: functional; settings: ATCC 4698, 24 h; procedure, shortened: as §1
Candida albicans = experiment: Antifungal activity against Candida albicans after 24 hrs by twofold broth dilution method; type: functional; procedure, shortened: as §1
Staphylococcus aureus [3] = experiment: Antibacterial activity against methicillin-resistant Staphylococcus aureus N315 after 24 hrs by twofold broth dilution method; type: functional; settings: N315, 24 h; procedure, shortened: as §1
[4] = Octanol-water partition coefficient, log P of the compound after 24 hrs by UV-Vis spectrophotometry; type: physicochemical
Candida = experiment: Antifungal activity against Candida mycoderma after 24 hrs by twofold broth dilution method; type: functional; procedure, shortened: as §1
Pseudomonas aeruginosa = experiment: Antibacterial activity against Pseudomonas aeruginosa after 24 hrs by twofold broth dilution method; type: functional
Procedure, shortened: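 Twofold broth dilution in 96-well microplates following NCCLS guidance; MIC read as the endpoint; tests run in triplicate.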

Staphylococcus aureus [5] = experiment: Antibacterial activity against Staphylococcus aureus ATCC 25923 after 24 hrs by twofold broth dilution method; type: functional; settings: ATCC 25923, 24 h; procedure, shortened: as §1
[6] = Stability of the compound at 30 to 80 degC after 30 mins by UV spectrophotometry; type: physicochemical; settings: 0.5 h; procedure, shortened: as §2

SMILES	solubility at 20 h [1] [µg/mL]	MIC (Proteus vulgaris) [µg/mL]	MIC (Escherichia coli) [µg/mL]	MIC (Shigella dysenteriae) [µg/mL]	MIC (Bacillus subtilis) [µg/mL]	Stability [2]	MIC (Micrococcus luteus) [µg/mL]	MIC (Candida albicans) [µg/mL]	MIC (Staphylococcus aureus [3]) [µg/mL]	logP at 24 h [4]	MIC (Candida) [µg/mL]	MIC (Pseudomonas aeruginosa) [µg/mL]	MIC (Staphylococcus aureus [5]) [µg/mL]	Stability [6]
COc1ccc2cc3[n+](cc2c1OCCN(CCn1c([N+](=O)[O-])cnc1C)Cc1ccc(F)cc1F)CCc1cc2c(cc1-3)OCO2.[Cl-]	60.6	64	128	256	64	Stable	128	64	16	-0.34	128	128	16	Stable
O=[N+]([O-])c1cn(CCN(CCBr)Cc2cccc(Cl)c2)cn1	–	512 (≈ 1320 µM)	128 (≈ 330 µM)	256 (≈ 660 µM)	64 (≈ 165 µM)	–	64 (≈ 165 µM)	128 (≈ 330 µM)	128 (≈ 330 µM)	–	128 (≈ 330 µM)	64 (≈ 165 µM)	64 (≈ 165 µM)	–
O=[N+]([O-])c1cn(CCN(CCBr)Cc2ccccc2Cl)cn1	–	64 (≈ 165 µM)	32 (≈ 82.5 µM)	32 (≈ 82.5 µM)	32 (≈ 82.5 µM)	–	64 (≈ 165 µM)	16 (≈ 41.3 µM)	64 (≈ 165 µM)	–	128 (≈ 330 µM)	32 (≈ 82.5 µM)	16 (≈ 41.3 µM)	–
O=[N+]([O-])c1cncn1CCN(CCBr)Cc1ccccc1Cl	–	16 (≈ 41.3 µM)	8 (≈ 20.6 µM)	16 (≈ 41.3 µM)	8 (≈ 20.6 µM)	–	64 (≈ 165 µM)	8 (≈ 20.6 µM)	16 (≈ 41.3 µM)	–	32 (≈ 82.5 µM)	16 (≈ 41.3 µM)	8 (≈ 20.6 µM)	–
NC1CCN(c2c(F)cc3c(=O)c(C(=O)O)cn(C4CC4)c3c2Cl)C1 (centres undefined) [CLINAFLOXACIN]	–	–	–	–	–	–	–	–	–	–	–	16 (≈ 43.7 µM)	–	–
O=[N+]([O-])c1cncn1CCN(CCBr)Cc1ccc(Cl)c(Cl)c1	–	32 (≈ 75.8 µM)	16 (≈ 37.9 µM)	8 (≈ 19 µM)	32 (≈ 75.8 µM)	–	128 (≈ 303 µM)	16 (≈ 37.9 µM)	32 (≈ 75.8 µM)	–	128 (≈ 303 µM)	16 (≈ 37.9 µM)	32 (≈ 75.8 µM)	–
O=[N+]([O-])c1cn(CCN(CCBr)Cc2ccc(Cl)c(Cl)c2)cn1	–	64 (≈ 152 µM)	32 (≈ 75.8 µM)	16 (≈ 37.9 µM)	32 (≈ 75.8 µM)	–	64 (≈ 152 µM)	32 (≈ 75.8 µM)	64 (≈ 152 µM)	–	64 (≈ 152 µM)	32 (≈ 75.8 µM)	32 (≈ 75.8 µM)	–
O=[N+]([O-])c1cncn1CCN(CCBr)Cc1ccc(Cl)cc1	–	256 (≈ 660 µM)	128 (≈ 330 µM)	256 (≈ 660 µM)	64 (≈ 165 µM)	–	128 (≈ 330 µM)	64 (≈ 165 µM)	128 (≈ 330 µM)	–	128 (≈ 330 µM)	64 (≈ 165 µM)	64 (≈ 165 µM)	–
O=[N+]([O-])c1cn(CCN(CCBr)Cc2ccc(Cl)cc2)cn1	–	128 (≈ 330 µM)	128 (≈ 330 µM)	128 (≈ 330 µM)	64 (≈ 165 µM)	–	128 (≈ 330 µM)	64 (≈ 165 µM)	128 (≈ 330 µM)	–	128 (≈ 330 µM)	256 (≈ 660 µM)	64 (≈ 165 µM)	–
COc1ccc2cc3[n+](cc2c1OCCN(CCn1cncc1[N+](=O)[O-])Cc1cccc(Cl)c1)CCc1cc2c(cc1-3)OCO2.[Cl-]	71.3	64	32	256	32	Stable	32	32	16	0.54	32	16	4	Stable
OC(Cn1cncn1)(Cn1cncn1)c1ccc(F)cc1F [FLUCONAZOLE]	–	–	–	–	–	–	–	1 (≈ 3.27 µM)	–	–	4 (≈ 13.1 µM)	–	–	–
Cc1ncc([N+](=O)[O-])n1CCN(CCBr)Cc1ccc(F)cc1F	–	128 (≈ 317 µM)	32 (≈ 79.4 µM)	32 (≈ 79.4 µM)	256 (≈ 635 µM)	–	128 (≈ 317 µM)	128 (≈ 317 µM)	16 (≈ 39.7 µM)	–	128 (≈ 317 µM)	64 (≈ 159 µM)	64 (≈ 159 µM)	–
O=[N+]([O-])c1cncn1CCN(CCBr)Cc1cccc(Cl)c1	–	256 (≈ 660 µM)	64 (≈ 165 µM)	256 (≈ 660 µM)	64 (≈ 165 µM)	–	64 (≈ 165 µM)	64 (≈ 165 µM)	64 (≈ 165 µM)	–	64 (≈ 165 µM)	32 (≈ 82.5 µM)	16 (≈ 41.3 µM)	–
CCn1cc(C(=O)O)c(=O)c2cc(F)c(N3CCNCC3)cc21 [NORFLOXACIN]	–	8 (≈ 25.1 µM)	16 (≈ 50.1 µM)	4 (≈ 12.5 µM)	1 (≈ 3.13 µM)	–	2 (≈ 6.26 µM)	–	8 (≈ 25.1 µM)	–	–	16 (≈ 50.1 µM)	0.5 (≈ 1.57 µM)	–
O=[N+]([O-])c1cn(CCN(CCBr)Cc2ccc(F)cc2F)cn1	–	32 (≈ 82.2 µM)	32 (≈ 82.2 µM)	16 (≈ 41.1 µM)	64 (≈ 164 µM)	–	16 (≈ 41.1 µM)	32 (≈ 82.2 µM)	64 (≈ 164 µM)	–	8 (≈ 20.6 µM)	16 (≈ 41.1 µM)	32 (≈ 82.2 µM)	–
COc1ccc2cc3[n+](cc2c1OC)CCc1cc2c(cc1-3)OCO2.[Cl-] [BERBERINE CHLORIDE]	–	128	> 512	256	> 512	–	> 512	> 512	128	–	128	256	512	–
O=[N+]([O-])c1cncn1CCN(CCBr)Cc1ccc(F)cc1F	–	16 (≈ 41.1 µM)	32 (≈ 82.2 µM)	8 (≈ 20.6 µM)	64 (≈ 164 µM)	–	16 (≈ 41.1 µM)	16 (≈ 41.1 µM)	32 (≈ 82.2 µM)	–	4 (≈ 10.3 µM)	8 (≈ 20.6 µM)	32 (≈ 82.2 µM)	–
